# Reference: ChEMBL document CHEMBL1123719, “Leukotriene receptor antagonists. 1. Synthesis and structure-activity relationships of alkoxyacetophenone derivatives” (J Med Chem, 1987)
# Species on record: Cavia porcellus
# Test: Negative logarithm of compound concentration that reduced an LTD4-induced contraction of guinea pig ileum by 50%
# Assay type: functional
# Summary of the method: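 Ileum from male Hartley guinea pigs (200-400 g), with isometric tension recorded. Two, three or four antagonist concentrations were tested on a single ileum against a submaximal LTD4 contraction. The concentration giving 50% inhibition was extrapolated by linear regression and expressed as -log IC50.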
row,IC50,Structure (SMILES)
1,0.794 µM,CCCc1c(OCCCCCCCCCC(=O)O)ccc(C(C)=O)c1O
2,0.316 µM,CCCc1c(OCCCCCCCCc2nn[nH]n2)ccc(C(C)=O)c1O
3,3.16 µM,CCCc1c(OCCCCCCN2CCOCC2)ccc(C(C)=O)c1O
4,0.794 µM,CCCc1c(OCCCCCCCC(=O)O)ccc(C(C)=O)c1O
5,3.16 µM,CCCc1c(OCCCCCCCCCCc2nn[nH]n2)ccc(C(C)=O)c1O
6,6.31 µM,CCCc1c(OCCCCCCN(C)C)ccc(C(C)=O)c1O
7,5.01 µM,CCCc1c(OCCCCCCN2CCN(C)CC2)ccc(C(C)=O)c1O
8,3.98 µM,CCCc1c(OCCCCCCO)ccc(C(C)=O)c1O
9,0.251 µM,CCCc1c(OCCCCCCCCCc2nn[nH]n2)ccc(C(C)=O)c1O

# System: Cavia porcellus
# Test: Bronchospastic activity to prevent increase in total pulmonary impedance (TPI) in guinea pig when administered intravenously
# Assay type: functional
# Summary of the method: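 Anesthetized male Hartley guinea pigs (200-400 g), body temperature kept normal on an isothermal pad. Total pulmonary impedance was recorded with pressure transducers. LTD4 was given iv as randomized doses to build dose-response curves. The antagonist was given intravenously.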
row,Structure (SMILES),Increase
1,CCCc1c(OCCCCCc2nn[nH]n2)ccc(C(C)=O)c1O,25.6%
2,CCCc1c(OCCCCCCc2nn[nH]n2)ccc(C(C)=O)c1O,27.1%
3,CCCc1c(OCCCCc2nnn[nH]2)ccc(C(C)=O)c1O [TOMELUKAST],2.2%

# Species on record: Cavia porcellus
# Test: Percent inhibition LTD4-induced contraction of guinea pig ileum at 1 uM of concentration
# Assay type: functional
# Summary of the method: (§1)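 Percent reduction of LTD4-induced contraction of isolated ileum from male Hartley guinea pigs (200-400 g). The antagonist was tested at the single concentration stated, and contraction was measured isometrically as grams of force.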
row,Structure (SMILES),Inhibition
1,CCCc1c(OCCCc2nnn[nH]2)ccc(C(C)=O)c1O,15%

# Species on record: Cavia porcellus
# Test: Percent inhibition LTD4-induced contraction of guinea pig ileum at 30 uM of concentration
# Assay type: functional
# Summary of the method: as §1
row,Structure (SMILES),Inhibition
1,CCCc1c(OCC(=O)O)ccc(C(C)=O)c1O,8%
2,CCCc1c(OCCC(=O)O)ccc(C(C)=O)c1O,23%
3,CCCc1c(OCc2nn[nH]n2)ccc(C(C)=O)c1O,28%
4,CCCc1c(OCCCC(=O)O)ccc(C(C)=O)c1O,43%

# Species on record: Cavia porcellus
# Test: Percent inhibition LTD4-induced contraction of guinea pig ileum at 10 uM of concentration
# Assay type: functional
# Summary of the method: as §1
row,Structure (SMILES),Inhibition
1,CCCc1c(OCCCCCC(=O)O)ccc(O)c1C(C)=O,0%

# Species on record: Cavia porcellus
# Test: Percent inhibition LTD4-induced contraction of guinea pig ileum at 3 uM of concentration
# Assay type: functional
# Summary of the method: as §1
row,Structure (SMILES),Inhibition
1,C=CCc1c(OCCCCCC(=O)O)ccc(C(C)=O)c1O,29%
2,CC(=O)c1ccc(OCCCCCC(=O)O)cc1O,11%
3,CCCc1c(OCCCCCCCCCCCCc2nn[nH]n2)ccc(C(C)=O)c1O,47%
4,CCCc1cc(C(C)=O)ccc1OCCCCCC(=O)O,0%
5,CCCc1c(OCCCCCC#N)ccc(C(C)=O)c1O,0%
6,CCCc1c(OCCCCCCCCCCC(=O)O)ccc(C(C)=O)c1O,79%
7,CCCc1c(OCCCCCC(=O)O)ccc(C(=O)OC)c1O,21%

# System: cysteinyl leukotriene receptor (Cavia porcellus)
# Test: Inhibition of LTD4-induced contraction of guinea pig ileum.
row,pKB,Structure (SMILES)
1,7,CCCc1c(OCCCCCCCc2nn[nH]n2)ccc(C(C)=O)c1O
2,6.6,CCCc1c(OCCCCCc2nn[nH]n2)ccc(C(C)=O)c1O
3,5.8,CCCc1c(OCCCCC(=O)O)ccc(C(C)=O)c1O
4,5.7,CCCc1c(OCCCCCCC(=O)O)ccc(C(C)=O)c1O
5,7.1,CCCc1c(OCCCCCCc2nn[nH]n2)ccc(C(C)=O)c1O
6,6.1,CCCc1c(OCCCCCC(=O)O)ccc(C(=O)CC)c1O
7,5.8,CCCc1c(OCCCCCCCCC(=O)O)ccc(C(C)=O)c1O
8,6,CCCc1c(OCCCCCC(=O)O)ccc(C(C)=O)c1O
